Data on 47 sequences can be found in the EternaBench riboswitch data.

For this data set, the system named is MS2 coat protein. The data set can be described thus: apparent Kd, MS2 coat protein; higher = weaker binding; RNA-MaP array; FMN 200 µM where present. A digest of the protocol:
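Designs were transcribed by stalled E. coli RNA polymerase on Illumina sequencing-chip clusters. They were titrated with SNAP-549-labelled MS2 coat protein from 0.7 or 1.5 nM, doubling to 3 µM, without and then with constant ligand. Buffer: 100 mM Tris-HCl pH 7.5, 80 mM KCl, 4 mM MgCl2, BSA, DTT, yeast tRNA, Tween-20. Green signal was normalised to red-channel RNA signal and control-cluster median Fmax. Apparent Kd is the median of filtered per-cluster binding-curve fits.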

[1] abbreviates: designed as: OFF switch for flavin mononucleotide, no ligand.
The mark [2] stands for this setting: ligand present: flavin mononucleotide, designed as: OFF switch for flavin mononucleotide.
The mark [3] stands for this setting: designed as: ON switch for flavin mononucleotide, no ligand.
Where [4] appears, read: ligand present: flavin mononucleotide, designed as: ON switch for flavin mononucleotide.

Regarding “UUAAAUCAUGUAGGAUAUGCAUGGCGAAGCUACGCAGAAGGACAUGAGGAUCACCCAUGUUAUAGCUUCCAAGUUAGGAGGCAA”, the “apparent Kd” value by setting is: under setting [1], 85.7 nM; under setting [2], 191 nM.
Take “ACAGAGGCUGACAUGAGGAUCACCCAUGUUAGAUUGUUAUGUCAGGAUAUUAUCUGGCAACCAGAUAAGAAGGGACCCUCUGUG”: the “apparent Kd” value is, setting by setting: under setting [3], 31.2 nM; under setting [4], 8.45 nM.
As to “CCGGAAAUAGAGGAUAUAGGACUGGAUACAGUCCUAGAAGGCUAUACAUGAGGAUCACCCAUGUGUCCUACCGG”, the “apparent Kd” value reads like this: under setting [1], 15.7 nM; under setting [2], 44 nM.
As to “CUGCCUUAUGUAGGAUAUGCAUAGCGUUGCUAUGCAGAAGGACAUGAGGAUCACCCAUGUAUGUUAUCAAUACAUAUCUGGCAG”, the “apparent Kd” value reads like this: under setting [1], 16.9 nM; under setting [2], 53.2 nM.
Taken in the same sequence, the figures for “GGAUAGGACAGAGGAUAUACGUGCGAGAGAUACUAGCAAAAUUUCCUCACAUGAGGAUCACCCAUGUAGAAGGCUGUCCUAUCG” were 162 nM and 195 nM.
Take “CCGUGGCAAGGAUAUACAUAGGAGAGGAAGGCAAGAGGAGGACAUGAGGAUCACCCAUGUAGAAGGUGCAGAUC”: the “apparent Kd” value turned out to be 73.8 nM under setting [1] and 67.8 nM under setting [2].
For “AGUCGGCGAGGAUAUACAUGAGGAUCACCCAUGUGUGAUCCUAGACCUGUAGGUCCAUGUAGAAGGCGCUGACA”, the “apparent Kd” value under setting [1] amounted to 19.6 nM and the “apparent Kd” value under setting [2] stood at 23.6 nM.
With “GGCUGGCAGCUAGGAUAUGGGCGGUCACAUGAGGAUCACCCAUGUCAACAUCAAAACCAGAUUAACCAGAAGGAGCUGCGGAUU”, the “apparent Kd” value reads like this: under setting [3], 32.7 nM; under setting [4], 502 nM.
Take “AAUUAUUCAGGAGGAUAUCCCAGGACAUGAGGAUCACCCAUGUUCGGGUUGCCCUCAUGAACGCCGGAGAAGGCCUGAACGAAU”: the “apparent Kd” value by setting is: under setting [1], 13 nM; under setting [2], 17.1 nM.
“CCUCGACAUGAGGAUCACCCAUGUUAGGAUAUGGGAGCGGGAAUUUGAGUAUUCGUACCCAGAAGGAACAGUUA”: the “apparent Kd” value turned out to be 42.6 nM under setting [1] and 96 nM under setting [2].
As for “UAAAUUAACAAGAAGGCUAACAUGAGGAUCACCCAUGUUGUACAUGGAUAUAGAGGAUAUUGCUAAUUAUUAUUUAUCAUAAUU”, the “apparent Kd” value is, setting by setting: under setting [1], 23.6 nM; under setting [2], 18.3 nM.
In the case of “GGGUACAUCGGAGGAUAUCAUGUAAAUACAUGAGGAUCACCCAUGUCGAUGGAGACAUCGUAGAUUGAGAAGGCCGAUGUACCG”, the “apparent Kd” value under setting [3] amounted to 9.85 nM and the “apparent Kd” value under setting [4] was 5.37 nM.
On to “GUAGUGCUCAUAGGAUAUCGGGAACGACUUAGACAGGUCGUACAUGAGGAUCACCCAUGUAAAGUCGAGAAGGGUGAUCACGCC”, for which the “apparent Kd” value worked out at 592 nM under setting [3] and 160 nM under setting [4].
For the sequence “UAAUAAUUAUGAGGAUAUAUACAACAUGAGGAUCACCCAUGUACCCAUGUAGUAGAAGGCAUAUUUUUAUUUAAUAAUAUAAUU”, the “apparent Kd” value under setting [3] was determined as 79.4 nM and the “apparent Kd” value under setting [4] was found to be 33.9 nM.
For the sequence “GAUUGACAUGAGGAUCACCCAUGUGAGGAUAUCGGCCGGACCUUGUUAGCUUCCACCGCGAGAAGGCACAUAGG”, the “apparent Kd” value reads like this: under setting [1], 30.9 nM; under setting [2], 41.6 nM.
For “UCGAUCGUAUGAGGAUAUGGUACACAAAGUGUACCAGAAGGCAUGUCAAUAGACAUGAGGAUCACCCAUGUAUUAUCGAUCGAA”, the “apparent Kd” value came out at 361 nM under setting [3] and 51.7 nM under setting [4].
In the case of “GAACAUGAGGAUCACCCAUGUUCUCCAGAAGGCCGUACAUUUAAAAGUGGAUGGAUUAGUAUUGCGGAGGAUAUGGAGGUGCAA”, the “apparent Kd” value runs as follows: under setting [3], 102 nM; under setting [4], 61.1 nM.
“GGGUACAUCGGAGGAUAUCAUGUAUAUACAUGAGGAUCACCCAUGUCGUACGAGAGUACGGAGAUUGAGAAGGCCGAUGUACCG”: the “apparent Kd” value under setting [3] was found to be 39.4 nM and the “apparent Kd” value under setting [4] was found to be 14.4 nM.
With “GGGUAGGUAGGAUAUGCGUGCAGGGUGUCUUCCAAUGAUCAACAUGAGGAUCACCCAUGUAGAAGGAUCGAGCU”, the “apparent Kd” value was found to be 331 nM under setting [1] and 319 nM under setting [2].
Taken in the same sequence, the figures for “GAGUGCUUAGGAUAUACAUGAGGAUCACCCAUGUGCUUCAGCUAGGAGACUAGCAUUGGUAGAAGGAAGUACUC” were 14.5 nM and 48.6 nM.
As to “UGAACUAUGUAGAAGGCCCAUAUUUAUAUAUAGGGAGGAUAUACAUGAGGAUCACCCAUGUAUAGAGCAAGAGGACUUGUCAGU”, the “apparent Kd” value turned out to be 6.34 nM under setting [1] and 7.07 nM under setting [2].
Taken in the same sequence, the figures for “UUAACUCAUGUAGGAUAUGCAUGGCGAAGCUACGCAGAAGGACAUGAGGAUCACCCAUGUUCUAGCGUCUGGAAACAGAUGCAA” were 67.9 nM and 359 nM.
On to “CCGUAAGAGCGGACAUGAGGAUCACCCAUGUAAGAGUCAUCCAGAAGGUCAGCGCUAAAUGGAAUGAAGGAUAUGGAGUGGGUC”, for which the “apparent Kd” value runs as follows: under setting [3], 668 nM; under setting [4], 357 nM.
In the case of “ACGAAGAUACAGAAGGGUAAAGUAGUUAAUUAUAAGUAGGAAAUGCUCUACAGGAUAUGUUAGACAUGAGGAUCACCCAUGUAC”, the “apparent Kd” value came to 30.7 nM under setting [3] and 13.1 nM under setting [4].
For the sequence “ACCGUAUGAACAUGAGGAUCACCCAUGUAUCCGAAAAGGAAUGAGGAUAUCGAUAGCAAAGCUAUCGAGAAGGCAUGGGACGGU”, the “apparent Kd” value reads like this: under setting [3], 742 nM; under setting [4], 389 nM.
On to “UACAUGAGGAUCACCCAUGUUUUGUCGUGUAUGGUAUUUAUCUAGGAUAUCAAUAUAUUUAUUUAUGAGAAGGAGAAUAUUAAU”, for which the “apparent Kd” value runs as follows: under setting [1], 38 nM; under setting [2], 33.6 nM.
On to “GCACAUGAGGAUCACCCAUGUGGUCCAGAAGGCCAGAGGAUCUGCUUUUAGCAGGUCCCUCAAAUGGAGGAUAUGGAGGGUUCU”, for which the “apparent Kd” value under setting [3] was 261 nM and the “apparent Kd” value under setting [4] is 44.7 nM.
“GUAUGAGCGAUAGGAUAUACUGAGAUUGAAUGGGUAGAAGGAUCACUUGUGUGGAAGACAUGAGGAUCACCCAUGUCACGGGCC”: the “apparent Kd” value runs as follows: under setting [3], 52.3 nM; under setting [4], 157 nM.
For “UCAUGAUAUGUAGGAUAUCACAAUAAUUGAUUAAUAUAUGAAUAUAGAAUUUGAGAAGGACAUUUACAUGAGGAUCACCCAUGU”, the “apparent Kd” value is 14.8 nM under setting [1] and 12.3 nM under setting [2].
Turning to “GUAGCAUACGGAGGAUAUUCAUACCGGAAACGGACAUGAGGAUCACCCAUGUGGCGAAAGCCUUGGGAGAAGGCCGUAUGCUAC”, the “apparent Kd” value under setting [3] turned out to be 671 nM and the “apparent Kd” value under setting [4] is 21.9 nM.
With “GGUGUACAUGAGGAUCACCCAUGUCGACCGCUCACAGGAUAUUUAAUACAAACUGGUAGCGGAGAAGGGUGAGGAA”, the “apparent Kd” value came to 295 nM under setting [3] and 312 nM under setting [4].
“CGCUAAGAGAACUAUUAGAGAAGACAUGAGGAUCACCCAUGUAGAAGGACAACGGAAUAAACGUUGUAGGAUAUACACUUAGCG”: the “apparent Kd” value was determined as 22.6 nM under setting [1] and 17 nM under setting [2].
With “CUAUAGAUAUCAGGAUAUCUAUUUCCUACAUGAGGAUCACCCAUGUAGAGGAUCACCCAUGUAAAGGAGAAGGGAUAUCUAUAG”, the “apparent Kd” value by setting is: under setting [3], 91.3 nM; under setting [4], 20.4 nM.
Regarding “CCUUUAUUUUCAGGAUAUCCGUUUAGGUAGAUAACAUGAGGAUCACCCAUGUCCAUGUUGUAAGUGGAGAAGGGAAAGAGUGGG”, the “apparent Kd” value runs as follows: under setting [3], 182 nM; under setting [4], 120 nM.
Turning to “ACACGGUAUGUAGGAUAUGCAUAGCAUUGCUAUGCAGAAGGACAUGAGGAUCACCCAUGUAUGUAUUCCAUACUAAUCCCGUGG”, the “apparent Kd” value is, setting by setting: under setting [1], 5.77 nM; under setting [2], 5.74 nM.
Regarding “AAAACAUGAGGAUCACCCAUGUAAAGUUCAAACAAUAUGAGUGAGGAUAUACUGAGUUAGUUAUGGUAGAAGGCACUGGGUACA”, the “apparent Kd” value runs as follows: under setting [3], 35 nM; under setting [4], 28.7 nM.
With “CUGGUCUAUGUAGGAUAUGGUGUAUAUGUAUUACCAGAAGGACAUGAGGAUCACCCAUGUGUCGUGGUAUGAGUAGGUGAUGUU”, the “apparent Kd” value under setting [1] stood at 47.2 nM and the “apparent Kd” value under setting [2] stood at 146 nM.
In the case of “AAAAAACAUGAGGAUCACCCAUGUCUUUUGACAUGAGGAUAUGUACAGACUUCGGUCUGUACAGAAGGCAUGUAAA”, the “apparent Kd” value stood at 511 nM under setting [3] and 34.7 nM under setting [4].
For “UUGUUAAGAGGAUAUACAUGAGGAUCACCCAUGUGAGAAGUCCAGGGCGUAUUUUCUUGUAGAAGGUUUAGCCC”, the “apparent Kd” value came to 25.1 nM under setting [1] and 15.8 nM under setting [2].
Take “AAACCGUGUGGAGGAUAUGCAGUUGAGGUGAGGUGGCAACUCUAUACGACAGCAGAAGGCCACAUGAGGAUCACCCAUGUAGGU”: the “apparent Kd” value under setting [1] is 251 nM and the “apparent Kd” value under setting [2] was determined as 73.6 nM.
As to “GGCUGUCGGUCGGGUCAUCCACAUGAGGAUCACCCAUGUAGGAGAAGGGUCCGCCAGGCUUGUGGAUAGGAUAUCCUAGAAUGA”, the “apparent Kd” value is, setting by setting: under setting [1], 5.45 nM; under setting [2], 5.52 nM.
Taken in the same sequence, the figures for “AGAAACUAGGAGAAGGACAUAUGAUUAAGACGAAACAUGAGGAUCACCCAUGUAGGAUAUCCUAGUUUCAGGAUCGUGAGAUCA” were 7.58 nM and 15.3 nM.
Consider “GAAGCCUGAGAGAAGGGCCACAUGAGGAUCACCCAUGUGUGCUCUCCUGUGGCAGGAUAUCUAUGGGCUGACUGGCUAAUCCAU”, for which the “apparent Kd” value worked out at 6.84 nM under setting [1] and 4.6 nM under setting [2].
Regarding “AGUUAAUAUCGAGGAUAUCUCAUGGAUACAUGAGGAUCACCCAUGUGAAUGGGAGAAGGCGAUAUUAACAGCAUGUUACAUGCA”, the “apparent Kd” value runs as follows: under setting [3], 32 nM; under setting [4], 7.05 nM.
Taken in the same sequence, the figures for “UGUUGUAUUACAGGAUAUCUAUUAUUUUUUUUUAGAGAAGGGUAUUCACAUGAGGAUCACCCAUGUAUAUACGAGGAAGUUGUG” were 59.8 nM and 62 nM.
Regarding “AGGAUGCGUGCAGGAUAUCGAGUCGGGAUGGCUCGCGUGGUGUGCCACAUGAGGAUCACCCAUGUCGAGAAGGGCAGGCGGCGC”, the “apparent Kd” value is, setting by setting: under setting [1], 535 nM; under setting [2], 256 nM.
As for “GACAUCGCAGGAUAUUAUUGUUUGUACAUGAGGAUCACCCAUGUUAAUUGGGUUAAUGUUUAAGAAGGGCGGUGUC”, the “apparent Kd” value by setting is: under setting [1], 642 nM; under setting [2], 557 nM.
